≈ marks a conversion by molar mass, not a printed value. Calls of active or inactive are those of the source. The calls are words filed in the database; no cut-off is given here.
How the values were obtained:
[1] = tested on: Candida albicans; test: Antifungal activity against azole-resistant Candida albicans after 24 hrs by resazurin dye based fluorimetric assay; format: functional, organism-based
Outline: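 Inoculum 5 × 10³ CFU/mL in RPMI-1640 with Mops buffer and glucose. Tested at 64, 16, 4, 1 and 0.25 µM from DMSO stocks, final DMSO <1%. Incubated 24 h at 37 °C, then resazurin added and fluorescence read after 0.5 h (ex 550/em 590 nm). Growth normalized to untreated (100%) and medium-only (0%) wells; IC50 calculated. Flucytosine positive control.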

[2] = tested on: Mycobacterium tuberculosis; test: Antitubercular activity against Mycobacterium tuberculosis H37Rv by MABA; format: functional
[3] = tested on: Mycobacterium tuberculosis; test: Antitubercular activity against Mycobacterium tuberculosis H37Rv by LORA; format: functional
[4] = tested on: Staphylococcus aureus; test: Antibacterial activity against Staphylococcus aureus ATCC 6538 after 17 hrs by resazurin dye based fluorimetric assay; format: functional, organism-based; details: ATCC 6538, 17 h
Outline: (§1)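 Bacteria grown in Mueller Hinton broth; 5 × 10³ CFU/mL inoculum with compound at 64, 16, 4, 1 and 0.25 µM (DMSO final <1%), 37 °C for 17 h. Resazurin added, fluorescence read after 0.5 h (ex 550/em 590 nm). Growth normalised to untreated (100%) and medium-only (0%) wells; IC50 calculated.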

[5] = tested on: Escherichia coli; test: Antibacterial activity against Escherichia coli ATCC 8739 after 17 hrs by resazurin dye based fluorimetric assay; format: functional, organism-based; details: ATCC 8739, ATCC 8739, 17 h; outline: as §1
[6] = tested on: Trypanosoma cruzi; test: Antitrypanosomal activity against beta-galactosidase expressing nifurtimox-sensitive Trypanosoma cruzi Tulahuen CL2 infected in human MRC5 SV2 cells assessed as reduction in parasite burden after 168 hrs by CPRG and Nonidet based spectrophotometric analysis; format: functional, organism-based; details: Tulahuen CL2, MRC-5 SV2, 168 h
Outline: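 MRC-5 cells (4·10³/well) plus 4·10⁴ parasites per well with compound at 64–0.25 µM, 37 °C, 5% CO2 for 7 days. CPRG/Nonidet in PBS added; absorbance at 540 nm after 4 h. Percent burden reduction versus untreated-infected and uninfected controls; IC50 calculated.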

[7] = tested on: Trypanosoma brucei; test: Antitrypanosomal activity against suramin-sensitive Trypanosoma brucei Squib 427 assessed as parasite growth inhibition after 72 hrs by resazurin assay; format: functional, organism-based; details: Squib 427, 72 h
Outline: (§2)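 Bloodstream parasites in HMI-9 with 10% inactivated FCS; 1.5 × 10³ (T. brucei) or 4 × 10³ (T. rhodesiense) per well, compound 64–0.25 µM, 37 °C, 5% CO2, 3 days. Resazurin (50 µg/mL) added; fluorescence read after 24 h (T. brucei) or 6 h (T. rhodesiense), ex 550/em 590 nm. IC50 from % growth inhibition.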

[8] = tested on: Trypanosoma brucei rhodesiense; test: Antitrypanosomal activity against Trypanosoma brucei rhodesiense STIB 900 assessed as parasite growth inhibition after 72 hrs by resazurin assay; format: functional, organism-based; details: STIB 900, 72 h; outline: as §2
[9] = tested on: Leishmania infantum; test: Antileishmanial activity against amastigote stage of Leishmania infantum MHOM/MA(BE)/67 infected in mouse primary peritoneal macrophages assessed as decrease in parasite burden after 5 days by Giemsa staining-based microscopic method; format: functional, organism-based; details: MHOM/MA(BE)/67, 120 h
Outline: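 Amastigotes purified from infected hamster spleen; starch-stimulated mouse peritoneal macrophages (3·10⁴/well) infected with 4.5·10⁵ parasites in supplemented RPMI-1640. Compound (64–0.25 µM) added 2 h post-infection; 5 days, 37 °C, 5% CO2. Amastigotes per macrophage counted microscopically after 10% Giemsa staining; % burden reduction versus controls, IC50 calculated.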

[10] = Cytotoxicity against human MRC5 SV2 cells after 3 days by resazurin dye based fluorescence assay; format: cell-based; details: MRC-5 SV2, 72 h
Outline: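 MRC-5SV2 fibroblasts in MEM with L-glutamine, NaHCO3, 5% inactivated FCS; 5 × 10³ inoculum with compound at 64–0.25 µM (4-fold steps, DMSO <1%), 37 °C, 5% CO2, 3 days. Resazurin added, fluorescence after 4 h (ex 550/em 590 nm). Viability relative to untreated and medium controls; IC50 calculated.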

[11] = tested on: Staphylococcus epidermidis; test: Antibiofilm activity against Staphylococcus epidermidis ATCC 35984 at 125 uM by safranin staining based assay relative to control; format: functional
[12] = tested on: Staphylococcus epidermidis; test: Growth inhibition of Staphylococcus epidermidis ATCC 35984; format: functional, organism-based
[13] = tested on: Pseudomonas aeruginosa; test: Antibiofilm activity against Pseudomonas aeruginosa CUCG 56489 at 250 uM by safranin staining based assay relative to control; format: functional
[14] = tested on: Escherichia coli; test: Antibiofilm activity against Escherichia coli clinical isolates at 500 uM by safranin staining based assay relative to control; format: functional
[15] = tested on: Escherichia coli; test: Growth inhibition of Escherichia coli clinical isolates at 500 uM; format: functional; details: read-out: GI
[16] = tested on: Staphylococcus epidermidis; test: Antibiofilm activity against Staphylococcus epidermidis ATCC 35984 up to 1000 uM by safranin staining based assay; format: functional, organism-based
[17] = tested on: Pseudomonas aeruginosa; test: Antibiofilm activity against Pseudomonas aeruginosa CUCG 56489 up to 1000 uM by safranin staining based assay; format: functional, organism-based
[18] = tested on: Escherichia coli; test: Antibiofilm activity against Escherichia coli clinical isolates at 1 mM by safranin staining based assay relative to control; format: functional

| SMILES | IC50 [1] [µM] | MIC [2] [µg/mL] | MIC [3] [µg/mL] | IC50 [4] [µM] | IC50 [5] [µM] | IC50 [6] [µM] | IC50 [7] [µM] | IC50 [8] [µM] | IC50 [9] [µM] | IC50 [10] [µM] | also measured |
| --- | --- | --- | --- | --- | --- | --- | --- | --- | --- | --- | --- |
| Nc1nc(=O)[nH]cc1F [FLUCYTOSINE] | 0.41 | – | – | – | – | – | – | – | – | – | – |
| NNC(=O)c1ccncc1 [ISONIAZID] | – | 0.48 (≈ 3.5 µM) | > 128 | – | – | – | – | – | – | – | – |
| CC(C)=CCC/C(C)=C/CC/C(C)=C/CC/C(C)=C/C[n+]1cn(C)c2nc[nH]/c(=N\O)c21.[Br-] | 2 | 11.3 | 15.3 | 1.89 | > 64 | 0.54 | 2.01 | 0.5 | 2.16 | 1.9 | Activity [11]: 90%; IC50 [12]: 125 µM; Activity [13]: 40 - 50%; Activity [14]: 70%; inhibition of growth at 500 µM [15]: 20% |
| CCCCCCCCCCCCCCCCOP(=O)([O-])OCC[N+](C)(C)C [MILTEFOSINE] | – | – | – | – | – | – | – | – | 11.8 | – | – |
| C[C@H]1c2cccc(O)c2C(=O)C2=C(O)[C@]3(O)C(=O)C(C(N)=O)=C(O)[C@@H](N(C)C)[C@@H]3[C@@H](O)[C@@H]21 [DOXYCYCLINE] | – | – | – | 0.03 | 0.58 | – | – | – | – | – | – |
| CC/C(=C(\c1ccccc1)c1ccc(OCCN(C)C)cc1)c1ccccc1 [TAMOXIFEN] | – | – | – | – | – | – | – | – | – | 11.2 | – |
| CC(C)=CCC/C(C)=C/C[n+]1cn(C)c2nc[nH]/c(=N\O)c21.[Br-] | > 64 | > 50 | > 50 | > 64 | > 64 | 11.5 | 28 | 8.06 | 20.3 | > 64 | Activity [16]: inactive; Activity [17]: inactive; Activity [18]: 50% |
| Cc1ccc(C(=O)Nc2ccc(S(=O)(=O)O)c3cc(S(=O)(=O)O)cc(S(=O)(=O)O)c23)cc1NC(=O)c1cccc(NC(=O)Nc2cccc(C(=O)Nc3cc(C(=O)Nc4ccc(S(=O)(=O)O)c5cc(S(=O)(=O)O)cc(S(=O)(=O)O)c45)ccc3C)c2)c1 [SURAMIN] | – | – | – | – | – | – | 0.02 | 0.03 | – | – | – |
| O=C(Cn1ccnc1[N+](=O)[O-])NCc1ccccc1 [BENZNIDAZOLE] | – | – | – | – | – | 2.69 | – | – | – | – | – |

Reference: ChEMBL document CHEMBL4330137, “Synthesis and antimicrobial activities of N6-hydroxyagelasine analogs and revision of the structure of ageloximes” (Bioorg Med Chem, 2019)
